Reference: ChEMBL document CHEMBL2412959, “Investigations on synthesis and structure elucidation of novel [1,2,4]triazolo[1,2-a]pyridazine-1-thiones and their inhibitory activity against inducible nitric oxide synthase” (Bioorg Med Chem, 2013)
Activity calls are given as the source filed them. The calls are words filed in the database; no cut-off is given here.

Legend:
[1] = Cytotoxicity against rat RINm5F cells at 39 to 78 uM by MTT assay; format: cell-based
How it was run: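 RIN5F rat insulinoma cells, 1×10^5 per well, cytokine-induced and compound-treated as for the NO assay. After supernatant removal, medium was replaced with fresh medium containing MTT (2.5 mg/mL in PBS) for 4 h at 37 °C. Formazan was dissolved in DMSO. Viability is expressed as percent of cytokine-stimulated cells without compound.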

[2] = molecular target: Nitric oxide synthase, inducible (Rattus norvegicus) (UniProt Q06518); test: Ratio of aminoguanidine IC50 to compound IC50 for iNOS-mediated NO production in IL-1beta/IFNgamma-stimulated rat […] cells by Griess reaction
[3] = molecular target: Nitric oxide synthase, inducible (Rattus norvegicus, UniProt Q06518); test: (§1) Inhibition of iNOS-mediated NO production in IL-1beta/IFNgamma-stimulated rat […] cells by Griess reaction
How it was run: (§2)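 Same cytokine-stimulated RIN5F Griess assay (IL-1β 1 ng/mL, IFN-γ 10 ng/mL; nitrite at 550 nm, nitrite calibration). Concentrations were chosen per compound to span 10–90% inhibition, plus one or two outside this range. IC50 was obtained by linear regression of log concentration versus percent inhibition.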

[4] = Chemical stability in DMSO assessed as compound precipitation after 7 days; format: physicochemical; details: 168 h
[5] = Chemical stability in DMSO assessed as compound precipitation after several weeks; format: physicochemical
[6] = molecular target: Nitric oxide synthase, inducible (Rattus norvegicus) (UniProt Q06518); test: Inhibition of iNOS-mediated NO production in IL-1beta/IFNgamma-stimulated rat […] cells at 39 to 78 uM by Griess reaction
How it was run: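 Compounds were added from 62.5 mM DMSO stock at 78 and 39 μM (final 0.5% DMSO). Nitrite in supernatant was measured by Griess reagents, absorbance 550 nm, against a 0–100 μM nitrite standard. Aminoguanidine was the reference on each plate. n = 5–8.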

[7] = molecular target: Nitric oxide synthase, inducible (Rattus norvegicus) (UniProt Q06518); test: as §1; how it was run: as §2

Nitric oxide synthase, inducible, sequence (Q06518 whole entry): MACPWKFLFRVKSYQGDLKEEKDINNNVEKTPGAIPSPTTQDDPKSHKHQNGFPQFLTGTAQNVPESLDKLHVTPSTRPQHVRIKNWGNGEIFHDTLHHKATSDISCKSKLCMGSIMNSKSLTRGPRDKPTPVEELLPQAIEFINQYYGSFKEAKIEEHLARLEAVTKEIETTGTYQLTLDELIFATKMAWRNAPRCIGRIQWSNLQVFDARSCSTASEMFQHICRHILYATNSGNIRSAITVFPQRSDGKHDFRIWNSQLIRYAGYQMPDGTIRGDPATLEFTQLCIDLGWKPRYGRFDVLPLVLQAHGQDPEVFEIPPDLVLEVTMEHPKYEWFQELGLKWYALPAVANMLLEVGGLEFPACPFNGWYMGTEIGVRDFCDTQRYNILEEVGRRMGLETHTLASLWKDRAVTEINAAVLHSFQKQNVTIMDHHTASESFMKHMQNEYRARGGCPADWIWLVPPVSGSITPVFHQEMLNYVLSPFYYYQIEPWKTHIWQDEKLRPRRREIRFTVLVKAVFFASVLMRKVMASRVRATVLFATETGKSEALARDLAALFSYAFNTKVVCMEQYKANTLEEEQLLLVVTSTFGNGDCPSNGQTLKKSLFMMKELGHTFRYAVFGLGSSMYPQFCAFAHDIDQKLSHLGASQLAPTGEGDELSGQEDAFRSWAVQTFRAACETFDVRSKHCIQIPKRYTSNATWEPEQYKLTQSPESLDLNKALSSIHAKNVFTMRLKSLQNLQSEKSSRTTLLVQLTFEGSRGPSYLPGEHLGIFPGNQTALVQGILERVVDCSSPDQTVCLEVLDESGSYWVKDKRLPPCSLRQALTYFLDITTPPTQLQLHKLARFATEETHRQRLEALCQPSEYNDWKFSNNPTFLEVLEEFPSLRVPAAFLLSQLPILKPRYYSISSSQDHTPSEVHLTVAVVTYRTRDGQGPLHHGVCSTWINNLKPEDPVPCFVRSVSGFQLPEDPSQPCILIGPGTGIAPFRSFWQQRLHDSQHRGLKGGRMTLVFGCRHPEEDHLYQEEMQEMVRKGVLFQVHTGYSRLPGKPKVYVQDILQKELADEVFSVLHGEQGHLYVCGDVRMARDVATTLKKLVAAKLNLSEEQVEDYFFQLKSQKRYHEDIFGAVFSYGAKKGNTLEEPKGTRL
Nitric oxide synthase, inducible (Rattus norvegicus), sequence (Q06518 whole entry): as above

Row | Structure (SMILES) | Activity [1] | Ratio IC50 [2] | IC50 [3] [µM] | Stability [4] | Stability [5] | inhibition [6] | inhibition [7]
1 | O=[N+]([O-])c1ccccc1/C=C/C1NC(=S)N2CCCCN12 (centres undefined) | Non-toxic | 10 | 9.81 | Unstable |  |  | 
2 | S=C1NC(c2ccccc2)N2CCCCN12 (centres undefined) | Non-toxic |  |  |  | Unstable | Active | 
3 | S=C1NC(Cc2ccccc2)N2CCCCN12 (centres undefined) | Non-toxic |  |  |  | Unstable |  | inactive
4 | Cc1cccc(C2NC(=S)N3CCCCN23)c1 (centres undefined) | Non-toxic |  |  |  | Unstable | Active | 
5 | O=[N+]([O-])c1ccc(C2NC(=S)N3CCCCN23)cc1 (centres undefined) | Non-toxic |  | 13.2 |  | Unstable |  | 
6 | S=C1NC(c2ccc(Cl)cc2)N2CCCCN12 (centres undefined) | Non-toxic |  | 57.6 |  | Unstable |  | 
7 | S=C1NC(/C=C/c2ccccc2)N2CCCCN12 (centres undefined) | Non-toxic |  | 29.9 | Unstable |  |  | 
8 | CC1NC(=S)N2CCCCN12 (centres undefined) | Non-toxic |  |  |  | Unstable |  | inactive
9 | S=C1NC(c2cccc(Cl)c2)N2CCCCN12 (centres undefined) | Non-toxic |  |  |  | Unstable | Active | 
10 | Cc1ccc(C2NC(=S)N3CCCCN23)cc1 (centres undefined) | Non-toxic |  | 53.2 |  | Unstable |  | 
11 | O=[N+]([O-])c1cccc(C2NC(=S)N3CCCCN23)c1 (centres undefined) | Non-toxic |  | 16.2 |  | Unstable |  | 
12 | Oc1ccccc1C1NC(=S)N2CCCCN12 (centres undefined) | Non-toxic |  | 70 |  | Unstable |  | 
13 | N=C(N)NN [PIMAGEDINE] | Non-toxic |  | 132 |  |  |  | 
14 | Oc1cccc(C2NC(=S)N3CCCCN23)c1 (centres undefined) | Non-toxic |  |  |  | Unstable | Active | 
15 | S=C1NC(c2cccc(Oc3ccccc3)c2)N2CCCCN12 (centres undefined) | Non-toxic |  | 40.2 |  | Unstable |  | 
16 | S=C1NC(c2ccccc2Cl)N2CCCCN12 (centres undefined) | Non-toxic |  | 63 |  | Unstable |  | 
17 | CN(C)c1ccc(C2NC(=S)N3CCCCN23)cc1 (centres undefined) | Non-toxic | 2 | 101 |  | Unstable |  | 
18 | Oc1ccc(C2NC(=S)N3CCCCN23)cc1 (centres undefined) | Non-toxic |  |  |  | Unstable | Active | 
19 | O=[N+]([O-])c1ccccc1C1NC(=S)N2CCCCN12 (centres undefined) | Non-toxic |  | 24.2 |  | Unstable |  | 
20 | Cc1ccccc1C1NC(=S)N2CCCCN12 (centres undefined) | Non-toxic |  | 60.3 |  | Unstable |  | 
21 | COc1ccc(C2NC(=S)N3CCCCN23)cc1 (centres undefined) | Non-toxic |  |  |  | Unstable | Active | 
